Data on nine molecules can be found in ChEMBL document CHEMBL4177760, “Ligand-Phospholipid Conjugation: A Versatile Strategy for Developing Long-Acting Ligands That Bind to Membrane Proteins by Restricting the Subcellular Localization of the Ligand” (J Med Chem, 2018).

SMILES strings stand for the structures. Calls of active or inactive are those of the source. The rule behind the calls is not given here.

The target of test [1] is Muscarinic acetylcholine receptor. As to the kind of experiment: Displacement of [3H]NMS from muscarinic receptor in Sprague-Dawley rat brain homogenates after 60 mins by liquid scintillation counting method. The method in brief: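 Competition binding against [3H]N-methyl scopolamine in rat brain homogenates carrying muscarinic receptors; read-out as log IC50; data from at least four experiments.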

The target in test [2] is T1, Muscarinic acetylcholine receptor (Rattus norvegicus) (UniProt P08482+P08483+P08485+P08911+P10980). Put plainly: Displacement of [3H]NMS from muscarinic receptor in Sprague-Dawley rat brain homogenates assessed as remaining protein bound radioligand levels at 300 pM to 1 uM after 60 mins by liquid scintillation counting method relative to control. The method in brief:
(§1)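 Rat brain homogenates incubated with test ligand at 25 °C. [3H]N-methyl scopolamine binding to muscarinic receptors measured before and after wash-out with ice-cold buffer and expressed as binding remaining. Based on at least four experiments.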
For orientation: In a radioligand displacement assay an active substance lowers the binding of a labelled ligand.

Test [3] has as its target T1, Muscarinic acetylcholine receptor (Rattus norvegicus). Put plainly: Displacement of [3H]NMS from muscarinic receptor in Sprague-Dawley rat brain homogenates assessed as remaining protein bound radioligand levels at 300 pM to 1 uM preincubated for 60 mins followed by single washout treatment by liquid scintillation counting method relative to control. The method in brief: as §1

Test [4] deals with T2, Muscarinic acetylcholine receptor M4 (Rattus norvegicus, UniProt P08485).
T2 sequence (P08485 whole entry): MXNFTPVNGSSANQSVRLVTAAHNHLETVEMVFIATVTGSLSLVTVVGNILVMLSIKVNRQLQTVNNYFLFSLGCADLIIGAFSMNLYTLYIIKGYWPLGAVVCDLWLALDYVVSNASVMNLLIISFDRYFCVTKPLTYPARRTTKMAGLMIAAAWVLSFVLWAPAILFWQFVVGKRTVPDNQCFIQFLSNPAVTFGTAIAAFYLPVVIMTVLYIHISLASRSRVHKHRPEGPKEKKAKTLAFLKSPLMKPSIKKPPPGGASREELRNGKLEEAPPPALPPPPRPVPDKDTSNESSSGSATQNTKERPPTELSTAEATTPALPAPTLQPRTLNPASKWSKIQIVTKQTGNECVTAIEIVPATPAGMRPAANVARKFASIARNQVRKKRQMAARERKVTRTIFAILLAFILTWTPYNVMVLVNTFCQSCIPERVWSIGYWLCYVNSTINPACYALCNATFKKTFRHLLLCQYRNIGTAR
As to the kind of experiment: Displacement of [3H]NMS from muscarinic receptor M4 in Sprague-Dawley rat brain homogenates after 60 mins by liquid scintillation counting method.

The target in test [5] is T1, Muscarinic acetylcholine receptor (Rattus norvegicus). Put plainly: Displacement of [3H]NMS from muscarinic receptor in Sprague-Dawley rat brain homogenates assessed as remaining protein bound radioligand levels at 300 pM to 1 uM preincubated for 60 mins followed by double washout treatment by liquid scintillation counting method relative to control. The method in brief: as §1

Test [6] concerns Rattus norvegicus. Put plainly: In vivo displacement of [3H]NMS from muscarinic receptor in rat bladder assessed as increase in [3H]NMS Kdapp at 10 uM administered via intravesical instillation measured after 24 hrs. Type of test: functional, organism-based. The method in brief: (§2)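 Rats received the compound by intravesical instillation. Bladders were dissected 30 min or 24 h afterwards and [3H]N-methyl scopolamine binding to bladder muscarinic receptors was measured directly. The apparent Kd (Kdapp) of the radioligand was calculated and compared against control animals.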

Test [7] relates to Rattus norvegicus. Put plainly: In vivo displacement of [3H]NMS from muscarinic receptor in rat bladder assessed as increase in [3H]NMS Kdapp at 10 uM administered via intravesical instillation measured after 30 mins. Type of test: functional, organism-based. The method in brief:
as §2

The target in test [8] is T3, Muscarinic acetylcholine receptor M1 (Rattus norvegicus, UniProt P08482).
T3 sequence (P08482 whole entry): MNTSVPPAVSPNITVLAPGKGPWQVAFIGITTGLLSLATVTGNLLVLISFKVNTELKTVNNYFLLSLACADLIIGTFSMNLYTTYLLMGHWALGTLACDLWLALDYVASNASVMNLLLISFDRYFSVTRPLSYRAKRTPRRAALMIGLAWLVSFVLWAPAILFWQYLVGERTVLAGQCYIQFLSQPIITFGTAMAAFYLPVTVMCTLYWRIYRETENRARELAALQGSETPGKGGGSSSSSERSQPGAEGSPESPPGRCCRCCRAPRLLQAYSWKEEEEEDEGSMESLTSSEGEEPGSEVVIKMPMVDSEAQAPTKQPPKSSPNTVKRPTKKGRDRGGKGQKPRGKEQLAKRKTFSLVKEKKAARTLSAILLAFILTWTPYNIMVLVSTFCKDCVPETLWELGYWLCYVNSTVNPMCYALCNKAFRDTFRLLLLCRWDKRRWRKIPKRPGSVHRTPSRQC
Put plainly: Displacement of [3H]NMS from muscarinic receptor M1 in Sprague-Dawley rat brain homogenates after 60 mins by liquid scintillation counting method.

Test [9] has as its target T4, Muscarinic acetylcholine receptor M5 (Rattus norvegicus, UniProt P08911).
T4 sequence (P08911 whole entry): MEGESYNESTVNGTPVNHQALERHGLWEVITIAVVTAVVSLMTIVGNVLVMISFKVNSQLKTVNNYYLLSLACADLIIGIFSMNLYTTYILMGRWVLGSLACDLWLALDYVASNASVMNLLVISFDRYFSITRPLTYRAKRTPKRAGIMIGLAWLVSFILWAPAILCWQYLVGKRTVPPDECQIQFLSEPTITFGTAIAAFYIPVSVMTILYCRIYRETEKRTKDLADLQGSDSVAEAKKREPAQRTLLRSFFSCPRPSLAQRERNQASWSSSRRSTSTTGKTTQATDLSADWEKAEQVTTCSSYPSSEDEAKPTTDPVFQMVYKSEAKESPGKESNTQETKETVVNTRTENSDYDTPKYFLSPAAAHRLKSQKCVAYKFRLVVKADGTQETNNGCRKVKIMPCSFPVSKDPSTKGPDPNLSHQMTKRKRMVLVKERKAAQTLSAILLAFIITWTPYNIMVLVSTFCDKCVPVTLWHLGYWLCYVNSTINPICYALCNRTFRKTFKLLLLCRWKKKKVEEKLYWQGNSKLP
Put plainly: Displacement of [3H]NMS from muscarinic receptor M5 in Sprague-Dawley rat brain homogenates after 60 mins by liquid scintillation counting method.

For test [10], the target named is T5, Muscarinic acetylcholine receptor M2 (Rattus norvegicus, UniProt P10980).
T5 sequence (P10980 whole entry): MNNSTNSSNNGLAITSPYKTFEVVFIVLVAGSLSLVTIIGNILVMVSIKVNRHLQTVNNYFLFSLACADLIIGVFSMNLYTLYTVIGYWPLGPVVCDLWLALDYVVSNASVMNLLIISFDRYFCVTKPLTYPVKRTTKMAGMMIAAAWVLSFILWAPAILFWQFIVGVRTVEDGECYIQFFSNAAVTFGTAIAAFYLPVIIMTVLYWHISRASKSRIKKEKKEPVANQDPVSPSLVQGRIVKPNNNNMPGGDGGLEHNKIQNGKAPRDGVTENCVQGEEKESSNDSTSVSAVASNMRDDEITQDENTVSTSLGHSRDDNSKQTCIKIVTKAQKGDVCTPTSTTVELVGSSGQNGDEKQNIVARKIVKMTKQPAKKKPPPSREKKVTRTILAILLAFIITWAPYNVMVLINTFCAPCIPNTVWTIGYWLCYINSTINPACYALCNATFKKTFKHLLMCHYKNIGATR
As to the kind of experiment: Displacement of [3H]NMS from muscarinic receptor M2 in Sprague-Dawley rat brain homogenates after 60 mins by liquid scintillation counting method.

Test [11] deals with Muscarinic acetylcholine receptor M3 (Rattus norvegicus, UniProt P08483). Put plainly: Displacement of [3H]NMS from muscarinic receptor M3 in Sprague-Dawley rat brain homogenates after 60 mins by liquid scintillation counting method.
Chain of Muscarinic acetylcholine receptor M3 (P08483 whole entry): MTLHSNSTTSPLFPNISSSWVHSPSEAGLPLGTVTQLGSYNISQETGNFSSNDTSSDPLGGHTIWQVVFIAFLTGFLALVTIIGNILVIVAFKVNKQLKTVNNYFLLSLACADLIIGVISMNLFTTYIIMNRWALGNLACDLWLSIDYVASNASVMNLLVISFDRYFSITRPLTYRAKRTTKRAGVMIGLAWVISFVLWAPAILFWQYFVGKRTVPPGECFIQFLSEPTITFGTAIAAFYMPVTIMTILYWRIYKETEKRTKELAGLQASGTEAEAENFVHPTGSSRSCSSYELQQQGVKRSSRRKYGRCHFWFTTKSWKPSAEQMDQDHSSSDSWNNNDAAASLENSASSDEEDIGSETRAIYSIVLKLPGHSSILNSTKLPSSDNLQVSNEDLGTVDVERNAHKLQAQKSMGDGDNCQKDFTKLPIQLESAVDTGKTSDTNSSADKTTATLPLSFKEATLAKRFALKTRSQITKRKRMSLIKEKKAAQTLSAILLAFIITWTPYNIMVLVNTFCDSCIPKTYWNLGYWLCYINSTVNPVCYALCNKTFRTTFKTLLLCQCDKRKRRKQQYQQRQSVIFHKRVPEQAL

For `CCCCCCCCCCCCCCCCCC(=O)OC[C@H](COP(=O)(O)OCCOCCOCCOCCOCCOCCOCCOCCNC(=O)CCCCCC(=O)NCCc1ccc(O)c([C@H](CCN(C(C)C)C(C)C)c2ccccc2)c1)OC(=O)CCCCCCCCCCCCCCCCC`, in [1], the pIC50 (in general, −log10 of the IC50, conventionally taken in molar units) was 8.15. Besides, the Activity in test [2] was found to be 4.7%; in test [3] it was 2.1%.

Take `Cc1ccc(O)c([C@H](CCN(C(C)C)C(C)C)c2ccccc2)c1` [TOLTERODINE]: the Ki (commonly the equilibrium dissociation constant of an inhibitor or competing ligand from its target) in test [4] is 3.1 nM; in [8] it was 1.4 nM; in test [9], 2.2 nM. Besides, the Activity was 93.2% in test [5], 9% in [2] and 36.2% in [3]. Further, the inhibition entry in test [6] was “inactive”. For the same molecule, in test [7], the inhibition entry is “Active”.

Regarding `CC(C)N(CC[C@H](c1ccccc1)c1cc(CCNC(=O)CCCCCNC(=O)COc2ccc(/C=C/C3=[N+]4C(=Cc5ccc(-c6cccs6)n5[B-]4(F)F)C=C3)cc2)ccc1O)C(C)C`, the Ki in [4] is 6.3 nM; in test [8], 4.6 nM; in [10], 9 nM; in test [11] it was 10.3 nM; in [9], 17.5 nM.

As to `CC(C)N(CC[C@H](c1ccccc1)c1cc(CCNC(=O)CCCCCC(=O)NCCOCCOCCOCCOCCOCCOCCOCCOCCOCCO)ccc1O)C(C)C.Cl`, the pIC50 in test [1] worked out at 7.88. For the same molecule, the Activity in test [5] amounted to 63.5%; in test [2], 7.1%; in [3], 34.9%.

As to `CCCCCCCCCCCCCCCCCC(=O)OC[C@H](COP(=O)(O)OCCOCCOCCOCCOCCOCCOCCOCCOCCOCCNC(=O)CCCCCC(=O)NCCc1ccc(O)c([C@H](CCN(C(C)C)C(C)C)c2ccccc2)c1)OC(=O)CCCCCCCCCCCCCCCCC`, the pIC50 in test [1] was 8.53. Also, the values for the Activity in [5], in test [2] and in test [3] were 2.1%, 6% and 1.7%, respectively. The inhibition result in test [6] and in test [7] was “Active” each time.

Turning to `CCCCCCCCCCCCCCCCCC(=O)OC[C@H](COP(=O)(O)OCCOCCOCCOCCOCCOCCOCCOCCOCCOCCOCCOCCNC(=O)CCCCCC(=O)NCCc1ccc(O)c([C@H](CCN(C(C)C)C(C)C)c2ccccc2)c1)OC(=O)CCCCCCCCCCCCCCCCC`, in [1], the pIC50 came to 8.49. In addition, the Activity came to 11.2% in test [2] and 1.9% in test [3].

For `CCCCCCCCCCCCCCCCCC(=O)OC[C@H](COP(=O)(O)OCCOCCOCCOCCNC(=O)CCCCCC(=O)NCCc1ccc(O)c([C@H](CCN(C(C)C)C(C)C)c2ccccc2)c1)OC(=O)CCCCCCCCCCCCCCCCC`, the pIC50 in test [1] worked out at 7.74. The Activity came out at 32.3% in test [2] and 15.5% in test [3].

`CCCCCCCCCCCCCCCCCC(=O)OC[C@H](COP(=O)(O)OCCOCCOCCOCCOCCOCCNC(=O)CCCCCC(=O)NCCc1ccc(O)c([C@H](CCN(C(C)C)C(C)C)c2ccccc2)c1)OC(=O)CCCCCCCCCCCCCCCCC` came in with a negative logarithm of the IC50 (pIC50) in test [1] of 7.86. Moreover, the Activity was 14.5% in test [2] and 5.1% in test [3].

For the molecule `CCCCCCCCCCCCCCCCCC(=O)OC[C@H](COP(=O)(O)OCCOCCNC(=O)CCCCCC(=O)NCCc1ccc(O)c([C@H](CCN(C(C)C)C(C)C)c2ccccc2)c1)OC(=O)CCCCCCCCCCCCCCCCC`, the pIC50 in [1] amounted to 6.91. The Activity in test [2] was 66.4%; in [3], 59.2%.
